This is an account of results in ChEMBL document CHEMBL5512684 (J Med Chem, 2024).

For orientation: pIC50 means −log10 of the IC50, conventionally taken in molar units.

Experiment [1] deals with T1, Neuronal acetylcholine receptor subunit alpha-7 (Homo sapiens, UniProt P36544). Briefly: Antagonist activity at human alpha7 nAChR expressed in Xenopus laevis oocytes assessed as inhibition of Ach-induced response at -70 mV holding potential measured after 5 mins by two electrode voltage-clamp electrophysiology method. In kind it is cell-based, Oocyte. Summed up:
(§1)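 TEVC at −70 mV after 1–4 days, perfusion ~3 mL/min, saline pH 7.4 with BSA. ACh 3 mM for α10, 100 μM for α7. α7 pulses 500 ms, α10 1 s, every 60 s. Peptide perfused up to 1 μM, static 5-min bath above.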
Background: In two-electrode clamp one electrode senses voltage and the other passes current.

Experiment [2] has as its target Neuronal acetylcholine receptor; alpha9/alpha10 (Homo sapiens, UniProt Q9GZZ6+Q9UGM1). The experiment in a line: Antagonist activity at human alpha9alpha10 nAChR expressed in Xenopus laevis oocytes assessed as inhibition of Ach-induced response at -70 mV holding potential measured after 5 mins by two electrode voltage-clamp electrophysiology method. It counts as cell-based, Oocyte.

The target in experiment [3] is T1, Neuronal acetylcholine receptor subunit alpha-7. The experiment in a line: Antagonist activity at human alpha7 nAChR expressed in Xenopus laevis oocytes assessed as inhibition of Ach-induced response by measuring residual activity at 10 uM at -70 mV holding potential measured after 5 mins by two electrode voltage-clamp electrophysiology method relative to control. Conditions: Oocyte. In kind it is cell-based. Summed up:
(§2)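 Single-point test at 10 μM peptide, applied for 5 min in a static bath to oocytes under TEVC at −70 mV. ACh 100 μM (α7, α9, α9α10) or 3 mM (α10), pulsed every 60 s. The ACh response was normalized to the response after a 5-min bath application of control saline.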

The target of experiment [4] is T2, Neuronal acetylcholine receptor; alpha9/alpha10 (Homo sapiens) (UniProt Q9UGM1+Q9GZZ6). Briefly: Antagonist activity at human alpha9alpha10 nAChR expressed in Xenopus laevis oocytes assessed as inhibition of Ach-induced response by measuring residual activity at 10 uM at -70 mV holding potential measured after 5 mins by two electrode voltage-clamp electrophysiology method relative to control. In kind it is cell-based. Conditions: Oocyte. Summed up:
as §2

For experiment [5], the target named is T1, Neuronal acetylcholine receptor subunit alpha-7. The experiment in a line: Antagonist activity at human alpha7 nAChR expressed in Xenopus laevis oocytes assessed as inhibition of Ach-induced response assessed as residual activity at 10 uM at -70 mV holding potential preincubated for 5 mins followed by peptide washout and measured after 15 mins by two electrode voltage-clamp electrophysiology method (reference value: 30 +/- 9%). Conditions: Oocyte. It counts as cell-based. A digest of the protocol:
(§3)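 Recovery of ACh-evoked responses was then followed during peptide washout for 15 min. Values are given as percent of control responses.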

Experiment [6] deals with T2, Neuronal acetylcholine receptor; alpha9/alpha10 (Homo sapiens). Briefly: Antagonist activity at human alpha9alpha10 nAChR expressed in Xenopus laevis oocytes assessed as inhibition of Ach-induced response assessed as residual activity at 10 uM at -70 mV holding potential preincubated for 5 mins followed by peptide washout and measured after 15 mins by two electrode voltage-clamp electrophysiology method (reference value: 3 +/- 2%). The conditions noted are these: Oocyte. It counts as cell-based. A digest of the protocol: as §3

Experiment [7] concerns the target Neuronal acetylcholine receptor; alpha3/beta2 (Homo sapiens, UniProt P17787+P32297). The experiment in a line: Antagonist activity at human alpha3beta2 nAChR expressed in Xenopus laevis oocytes assessed as inhibition of Ach-induced response at -70 mV holding potential measured after 5 mins by two electrode voltage-clamp electrophysiology method. It counts as cell-based, Oocyte. Summed up: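 Oocytes expressing human α3β2 nAChRs were clamped at −70 mV by TEVC 1–4 days after cRNA injection and gravity-perfused with HEPES-buffered saline, pH 7.4. ACh was pulsed every 60 s until responses were stable. Peptide was perfused up to 1 μM, or given as a 5-min static bath above 1 μM. Responses were normalized to control ACh responses.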

Experiment [8] addresses T3, Neuronal acetylcholine receptor subunit alpha-9 (Homo sapiens, UniProt Q9UGM1). Briefly: Antagonist activity at human alpha9 nAChR expressed in Xenopus laevis oocytes assessed as inhibition of Ach-induced response at -70 mV holding potential measured after 5 mins by two electrode voltage-clamp electrophysiology method. It counts as cell-based, Oocyte. Summed up: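 Human α9 or α9α10 cRNA in stage IV–V oocytes kept at 16 °C; α9-only oocytes incubated with 5 mM choline. TEVC at −70 mV, 1–4 days post-injection. 1 s pulses of 100 μM ACh every 60 s until responses were stable. Peptide perfused (≤1 μM) and responses normalized to the mean of three control responses. Above 1 μM, 5-min static bath normalized to a 5-min control-saline bath.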

Experiment [9] concerns the target T4, Neuronal acetylcholine receptor subunit alpha-10 (Homo sapiens, UniProt Q9GZZ6). The experiment in a line: Antagonist activity at human alpha10 nAChR expressed in Xenopus laevis oocytes assessed as inhibition of Ach-induced response at -70 mV holding potential measured after 5 mins by two electrode voltage-clamp electrophysiology method. It counts as cell-based, Oocyte. Summed up:
as §1

In experiment [10] the target is T3, Neuronal acetylcholine receptor subunit alpha-9. Briefly: Antagonist activity at human alpha9 nAChR expressed in Xenopus laevis oocytes assessed as inhibition of Ach-induced response by measuring residual activity at 10 uM at -70 mV holding potential measured after 5 mins by two electrode voltage-clamp electrophysiology method relative to control. In kind it is cell-based. Conditions: Oocyte. A digest of the protocol:
as §2

Experiment [11] addresses T4, Neuronal acetylcholine receptor subunit alpha-10. Briefly: Antagonist activity at human alpha10 nAChR expressed in Xenopus laevis oocytes assessed as inhibition of Ach-induced response by measuring residual activity at 10 uM at -70 mV holding potential measured after 5 mins by two electrode voltage-clamp electrophysiology method relative to control. In kind it is cell-based. Conditions: Oocyte. Summed up:
as §2

The species entered for experiment [12] is Homo sapiens. Briefly: Selectivity index, ratio of IC50 for antagonist activity at human alpha7 nAChR expressed in Xenopus laevis oocytes assessed as inhibition of Ach-induced response to IC50 for antagonist activity at human alpha3beta2 nAChR expressed in Xenopus laevis oocytes assessed as inhibition of Ach-induced response. It counts as cell-based.
Experiment [13] is filed under the species Homo sapiens. The experiment in a line: Selectivity index, ratio of IC50 for antagonist activity at human alpha9 nAChR expressed in Xenopus laevis oocytes assessed as inhibition of Ach-induced response to IC50 for antagonist activity at human alpha3beta2 nAChR expressed in Xenopus laevis oocytes assessed as inhibition of Ach-induced response. In kind it is cell-based.

For experiment [14], the species on record is Homo sapiens. The experiment in a line: Selectivity index, ratio of IC50 for antagonist activity at human alpha10 nAChR expressed in Xenopus laevis oocytes assessed as inhibition of Ach-induced response to IC50 for antagonist activity at human alpha3beta2 nAChR expressed in Xenopus laevis oocytes assessed as inhibition of Ach-induced response. In kind it is cell-based.

The species named for experiment [15] is Homo sapiens. The experiment in a line: Selectivity index, ratio of IC50 for antagonist activity at human alpha9alpha10 nAChR expressed in Xenopus laevis oocytes assessed as inhibition of Ach-induced response to IC50 for antagonist activity at human alpha3beta2 nAChR expressed in Xenopus laevis oocytes assessed as inhibition of Ach-induced response. It counts as cell-based.

Experiment [16] deals with T1, Neuronal acetylcholine receptor subunit alpha-7. Briefly: Antagonist activity at human alpha7 nAChR expressed in Xenopus laevis oocytes assessed as inhibition of Ach-induced response assessed as residual activity at 10 uM at -70 mV holding potential preincubated for 5 mins followed by peptide washout and measured after 15 mins by two electrode voltage-clamp electrophysiology method (reference value: 0.5 +/- 0.2%). In kind it is cell-based. The conditions noted are these: Oocyte. A digest of the protocol:
as §3

For experiment [17], the target named is T2, Neuronal acetylcholine receptor; alpha9/alpha10 (Homo sapiens). Briefly: Antagonist activity at human alpha9alpha10 nAChR expressed in Xenopus laevis oocytes assessed as inhibition of Ach-induced response assessed as residual activity at 10 uM at -70 mV holding potential preincubated for 5 mins followed by peptide washout and measured after 15 mins by two electrode voltage-clamp electrophysiology method (reference value: 0.5%). In kind it is cell-based. Conditions: Oocyte, filed as antagonist. A digest of the protocol:
as §3

pIC50: −log10 of the molar value. Peptide text beside a SMILES is read from it. Where only a bound is given, the exact number is not on record here.

Chain of Neuronal acetylcholine receptor; alpha9/alpha10 (Q9UGM1 whole entry): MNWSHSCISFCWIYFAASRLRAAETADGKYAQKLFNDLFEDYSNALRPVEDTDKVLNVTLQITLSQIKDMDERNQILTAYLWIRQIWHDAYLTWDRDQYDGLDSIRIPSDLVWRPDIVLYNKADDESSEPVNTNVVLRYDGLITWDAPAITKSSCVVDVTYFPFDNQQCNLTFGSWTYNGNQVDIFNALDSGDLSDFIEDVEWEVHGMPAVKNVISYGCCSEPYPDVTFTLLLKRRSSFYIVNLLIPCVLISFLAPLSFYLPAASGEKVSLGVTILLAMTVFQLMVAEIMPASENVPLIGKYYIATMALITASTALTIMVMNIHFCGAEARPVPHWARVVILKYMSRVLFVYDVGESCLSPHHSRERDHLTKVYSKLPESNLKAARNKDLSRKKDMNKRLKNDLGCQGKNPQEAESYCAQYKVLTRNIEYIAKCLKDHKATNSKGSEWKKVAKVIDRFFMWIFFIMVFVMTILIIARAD
Chain of Neuronal acetylcholine receptor; alpha9/alpha10 (Q9GZZ6 whole entry): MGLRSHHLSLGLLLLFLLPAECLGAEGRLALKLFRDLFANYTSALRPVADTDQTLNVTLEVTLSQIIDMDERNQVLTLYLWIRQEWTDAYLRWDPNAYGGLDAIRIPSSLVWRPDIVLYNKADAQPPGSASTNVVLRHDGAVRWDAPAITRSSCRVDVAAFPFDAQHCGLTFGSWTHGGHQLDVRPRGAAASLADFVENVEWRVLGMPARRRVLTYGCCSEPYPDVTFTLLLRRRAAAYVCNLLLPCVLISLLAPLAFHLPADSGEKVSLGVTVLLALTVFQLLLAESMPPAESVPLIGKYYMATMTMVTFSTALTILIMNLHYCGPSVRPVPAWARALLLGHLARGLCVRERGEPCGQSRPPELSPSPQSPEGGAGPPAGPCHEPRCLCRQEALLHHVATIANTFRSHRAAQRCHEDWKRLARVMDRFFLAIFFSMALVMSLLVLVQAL
T1 sequence (P36544 whole entry, the tested form may be a part): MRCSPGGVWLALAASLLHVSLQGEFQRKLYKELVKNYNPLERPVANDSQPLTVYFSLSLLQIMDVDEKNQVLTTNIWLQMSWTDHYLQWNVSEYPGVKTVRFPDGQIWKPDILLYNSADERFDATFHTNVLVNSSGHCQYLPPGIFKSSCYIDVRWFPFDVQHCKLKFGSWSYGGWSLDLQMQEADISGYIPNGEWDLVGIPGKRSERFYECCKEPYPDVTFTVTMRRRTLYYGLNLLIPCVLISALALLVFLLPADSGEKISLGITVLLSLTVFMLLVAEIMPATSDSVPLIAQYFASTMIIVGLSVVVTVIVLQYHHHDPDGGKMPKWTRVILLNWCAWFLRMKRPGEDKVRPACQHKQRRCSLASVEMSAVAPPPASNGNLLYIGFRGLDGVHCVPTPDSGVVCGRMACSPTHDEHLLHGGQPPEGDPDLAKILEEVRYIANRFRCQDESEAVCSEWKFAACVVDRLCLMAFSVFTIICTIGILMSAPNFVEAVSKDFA
T3 sequence (Q9UGM1 whole entry, the tested form may be a part): as the sequence (Q9UGM1 whole entry) above
T4 sequence (Q9GZZ6 whole entry): as the sequence (Q9GZZ6 whole entry) above
Chain of Neuronal acetylcholine receptor; alpha3/beta2 (P17787 whole entry, the tested form may be a part): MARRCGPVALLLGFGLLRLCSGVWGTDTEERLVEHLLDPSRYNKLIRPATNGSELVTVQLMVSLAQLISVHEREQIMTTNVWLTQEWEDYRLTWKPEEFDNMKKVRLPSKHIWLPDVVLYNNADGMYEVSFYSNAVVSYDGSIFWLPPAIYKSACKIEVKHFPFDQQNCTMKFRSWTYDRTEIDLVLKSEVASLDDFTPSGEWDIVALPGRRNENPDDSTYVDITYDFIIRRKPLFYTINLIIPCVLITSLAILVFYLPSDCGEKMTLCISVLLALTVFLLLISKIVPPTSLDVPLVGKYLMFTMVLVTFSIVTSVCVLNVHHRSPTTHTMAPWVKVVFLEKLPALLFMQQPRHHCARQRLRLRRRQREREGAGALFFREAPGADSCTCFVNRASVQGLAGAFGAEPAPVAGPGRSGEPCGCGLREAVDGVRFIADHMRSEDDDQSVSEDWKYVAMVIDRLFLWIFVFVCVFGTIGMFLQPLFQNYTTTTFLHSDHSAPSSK
Chain of Neuronal acetylcholine receptor; alpha3/beta2 (P32297 whole entry, the tested form may be a part): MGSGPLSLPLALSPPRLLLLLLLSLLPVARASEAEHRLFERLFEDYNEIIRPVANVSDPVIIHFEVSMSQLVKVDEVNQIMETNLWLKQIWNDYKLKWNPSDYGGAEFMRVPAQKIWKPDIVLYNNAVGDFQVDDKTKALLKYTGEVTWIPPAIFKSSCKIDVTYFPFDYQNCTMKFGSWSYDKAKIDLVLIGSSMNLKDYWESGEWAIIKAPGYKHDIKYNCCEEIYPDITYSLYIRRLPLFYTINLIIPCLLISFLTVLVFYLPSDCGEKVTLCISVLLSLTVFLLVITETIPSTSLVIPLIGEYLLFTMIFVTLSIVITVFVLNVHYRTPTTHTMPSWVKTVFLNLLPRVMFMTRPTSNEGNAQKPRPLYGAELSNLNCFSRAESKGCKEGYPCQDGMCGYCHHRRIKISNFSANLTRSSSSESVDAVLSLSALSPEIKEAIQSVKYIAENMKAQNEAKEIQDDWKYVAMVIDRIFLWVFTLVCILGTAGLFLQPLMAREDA

For the compound `C[C@H](NC(=O)[C@H](CCCNC(=N)N)NC(=O)[C@H](CO)NC(=O)[C@H](CCCNC(=N)N)NC(=O)[C@H](CO)NC(=O)[C@H](CS)NC(=O)[C@H](C)NC(=O)[C@@H]1CCCN1C(=O)[C@H](Cc1c[nH]cn1)NC(=O)[C@H](CO)NC(=O)[C@H](CS)NC(=O)[C@H](CS)NC(=O)CN)C(=O)N[C@@H](CO)C(=O)N[C@@H](CO)C(=O)N[C@@H](CS)C(=O)O` (H-GCCSHPACSRSRASSC-OH), the negative-log IC50 (pIC50) is 5.27 in experiment [1] and < 5.00 in [2].
On to `C[C@H](NC(=O)[C@H](CCCNC(=N)N)NC(=O)[C@H](CO)NC(=O)[C@@H]1CCCN1C(=O)[C@H](CO)NC(=O)[C@H](CS)NC(=O)[C@H](C)NC(=O)[C@@H]1CCCN1C(=O)[C@H](Cc1c[nH]cn1)NC(=O)[C@H](CO)NC(=O)[C@H](CS)NC(=O)[C@H](CS)NC(=O)CN)C(=O)N[C@@H](CO)C(=O)N[C@@H](CO)C(=O)N[C@@H](CS)C(=O)O` (H-GCCSHPACSPSRASSC-OH), for which, in [1], the pIC50 was < 5.00.
Turning to `C[C@H](NC(=O)[C@H](CCCNC(=N)N)NC(=O)[C@H](CCCNC(=N)N)NC(=O)[C@@H]1CCCN1C(=O)[C@H](CO)NC(=O)[C@H](CS)NC(=O)[C@H](C)NC(=O)[C@@H]1CCCN1C(=O)[C@H](Cc1c[nH]cn1)NC(=O)[C@H](CO)NC(=O)[C@H](CS)NC(=O)[C@H](CS)NC(=O)CN)C(=O)N[C@@H](CCCNC(=N)N)C(=O)N[C@@H](CO)C(=O)N[C@@H](CS)C(=O)O` (H-GCCSHPACSPRRARSC-OH), the negative logarithm of the IC50 (pIC50) in experiment [1] is 5.67; in experiment [2], 5.95. Moreover, the Activity in [3] (filed as antagonist) stood at 16%; in experiment [4] (filed as antagonist) it was 10%; in experiment [5], 97%; in experiment [6] it was 99%.
For the compound `C[C@H](NC(=O)[C@H](CCCNC(=N)N)NC(=O)[C@H](CCCNC(=N)N)NC(=O)[C@H](Cc1c[nH]cn1)NC(=O)[C@H](CO)NC(=O)[C@H](CCCCN)NC(=O)[C@H](CS)NC(=O)[C@H](C)NC(=O)[C@@H]1CCCN1C(=O)[C@H](Cc1c[nH]cn1)NC(=O)[C@H](CO)NC(=O)[C@H](CS)NC(=O)[C@H](CS)NC(=O)CN)C(=O)N[C@@H](CCCNC(=N)N)C(=O)N[C@@H](CS)C(=O)O` (H-GCCSHPACKSHRRARC-OH), the negative-log IC50 (pIC50) is 5.72 in experiment [1] and 6.88 in experiment [2]. Further, the results for the Activity in experiment [3] (filed as antagonist) and in experiment [4] (filed as antagonist) were 13% and 0.7%, respectively.
For `C[C@H](NC(=O)[C@H](CCCNC(=N)N)NC(=O)[C@H](CCCNC(=N)N)NC(=O)[C@H](Cc1c[nH]cn1)NC(=O)[C@H](CO)NC(=O)[C@H](CS)NC(=O)[C@H](C)NC(=O)[C@@H]1CCCN1C(=O)[C@H](Cc1c[nH]cn1)NC(=O)[C@H](CO)NC(=O)[C@H](CS)NC(=O)[C@H](CS)NC(=O)CN)C(=O)N[C@@H](CCCNC(=N)N)C(=O)N[C@@H](CO)C(=O)N[C@@H](CS)C(=O)O` (H-GCCSHPACSHRRARSC-OH), in that order: 5.00, 5.89, 46% and 6%.
Turning to `CC[C@H](C)[C@H](NC(=O)[C@H](CCC(=O)O)NC(=O)[C@@H]1CCCN1C(=O)[C@H](Cc1c[nH]cn1)NC(=O)[C@H](CC(=O)O)NC(=O)[C@@H](NC(=O)[C@H](CC(N)=O)NC(=O)[C@H](CS)NC(=O)[C@H](C)NC(=O)[C@@H]1CCCN1C(=O)[C@H](Cc1c[nH]cn1)NC(=O)[C@H](CO)NC(=O)[C@H](CS)NC(=O)[C@H](CS)NC(=O)CN)C(C)C)C(=O)N[C@@H](CS)C(=O)O`, the negative-log IC50 (pIC50) is < 5.00 in [1]; < 5.00 in experiment [2]; 7.60 in experiment [7]; < 5.00 in experiment [8]; < 5.00 in [9]. The Activity in [3] came to 81%; in experiment [10], 91%; in [11], 74%; in [4] it was 103%. Further, the Ratio IC50 in the experiment filed under Homo sapiens [12], in the experiment filed under Homo sapiens [13], in the experiment filed under Homo sapiens [14] and in the experiment listed under Homo sapiens [15] was > 400 throughout.
On to `C[C@H](NC(=O)[C@H](CCCNC(=N)N)NC(=O)[C@H](CCCNC(=N)N)NC(=O)[C@H](CCCNC(=N)N)NC(=O)[C@H](CO)NC(=O)[C@H](CS)NC(=O)[C@H](C)NC(=O)[C@@H]1CCCN1C(=O)[C@H](Cc1c[nH]cn1)NC(=O)[C@H](CO)NC(=O)[C@H](CS)NC(=O)[C@H](CS)NC(=O)CN)C(=O)N[C@@H](CCCNC(=N)N)C(=O)N[C@@H](CO)C(=O)N[C@@H](CS)C(=O)O` (H-GCCSHPACSRRRARSC-OH), for which the negative-log IC50 (pIC50) in experiment [1] is 6.75; in [2], 7.01. In addition, the Activity turned out to be 1.4% in experiment [3] (filed as antagonist), 1% in experiment [4] (filed as antagonist), 99% in [16] and 21% in [17].
